We go through twelve compounds from ChEMBL document CHEMBL1221221, “Discovering chemical modifiers of oncogene-regulated hematopoietic differentiation” (Nat Chem Biol, 2009).

Activity calls are given as the source filed them. No cut-off for these calls is given here.

The species named for data set [1] is Danio rerio. Description: Inhibition of heat-induced AML1-ETO protein expression in heterozygous transgenic zebrafish embryo at 0.15 uM by Western blot analysis. It is filed as functional, organism-based. A digest of the protocol: (§1)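 Heterozygous Tg(hsp:AML1-ETO) embryos, bred from homozygous transgenic × wild-type crosses, were heat-treated at 39−40 °C for 1 h to induce AE. Lysates were Western blotted with anti-AML1 antibody for AE and also probed for Hsp70, with Akt as the loading reference. Controls were DMSO vehicle, heat-treated wild-type embryos, and unheated transgenic embryos.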
On the technique in general: A western blot detects proteins with antibodies after separation by electrophoresis.

For data set [2], the species on record is Danio rerio. Description: Inhibition of Hsp70 expression in heterozygous transgenic zebrafish embryo at 0.15 uM by Western blot analysis. It is filed as functional, organism-based. A digest of the protocol:
as §1

Data set [3] is filed under the species Danio rerio. Put plainly: Inhibition of heat-induced AML1-ETO protein expression in heterozygous transgenic zebrafish embryo by Western blot analysis. It counts as functional, organism-based. A digest of the protocol:
as §1

The species named for data set [4] is Danio rerio. Put plainly: Inhibition of Hsp70 expression in heterozygous transgenic zebrafish embryo at 0.5 uM by Western blot analysis. It counts as functional, organism-based. The procedure, abridged:
(§2)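 Heterozygous Tg(hsp:AML1-ETO) embryos treated with compound or DMSO and heat-treated to induce transgene expression. Lysates examined by Western blot with anti-AML1 antibody for AML1-ETO, and also probed for Hsp70. Akt used as loading reference. Controls were heat-treated wild-type embryos and unheated transgenic embryos.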

The species named for data set [5] is Danio rerio. Put plainly: Inhibition of heat-induced AML1-ETO protein expression in heterozygous transgenic zebrafish embryo at 0.5 uM by Western blot analysis. It is filed as functional, organism-based. A digest of the protocol:
as §2

Data set [6] is filed under the species Danio rerio. Conditions: 40 uM.
The species entered for data set [7] is Danio rerio. Conditions: 40 uM. This is another data set of the same source.
The species named for data set [8] is Danio rerio. Conditions: 40 uM. The source holds these as a separate data set.
The species entered for data set [9] is Danio rerio. The note with it: 40 uM. This is another data set of the same source.
Data set [10] is filed under the species Danio rerio. Description: Effect on gata1 gene expression in wild type zebrafish embryo at 20 uM treated 14 hrs post fertilization by in-situ hybridization analysis. It is filed as functional, organism-based.
The species entered for data set [11] is Danio rerio. Put plainly: Effect on scl gene expression in wild type zebrafish embryo at 20 uM treated 14 hrs post fertilization by in-situ hybridization analysis. It is filed as functional, organism-based.
For data set [12], the species on record is Danio rerio. Description: Effect on MPO gene expression in wild type zebrafish embryo at 20 uM treated 14 hrs post fertilization by in-situ hybridization analysis. It is filed as functional, organism-based.
The species named for data set [13] is Danio rerio. Put plainly: Effect on l-plastin gene expression in wild type zebrafish embryo at 20 uM treated 14 hrs post fertilization by in-situ hybridization analysis. It counts as functional, organism-based.
For data set [14], the species on record is Danio rerio. Description: Induction of MPO-positive granulocytic cell accumulation in heat-stimulated heterozygous transgenic zebrafish embryo. It is filed as functional, organism-based.
Data set [15] is filed under the species Danio rerio. Description: Induction of AML1-ETO protein translation in 37 degC heat-stimulated heterozygous transgenic zebrafish assessed as phenotype appearance after 1 hr by in-situ hybridization analysis. It counts as functional, organism-based.
Data set [16] is filed under the species Danio rerio. Description: Downregulation of gata1 gene expression in 39 to 40 degC heat-stimulated heterozygous transgenic zebrafish embryo after 1 hr by in-situ hybridization analysis. It is filed as functional, organism-based.
Data set [17] is filed under the species Danio rerio. Put plainly: Upregulation of MPO gene expression in 39 to 40 degC heat-stimulated heterozygous transgenic zebrafish embryo after 1 hr by in-situ hybridization analysis. It counts as functional, organism-based.
The species named for data set [18] is Danio rerio. Description: Induction of AML1-ETO protein translation in 39 to 40 degC heat-stimulated heterozygous transgenic zebrafish assessed as phenotype appearance after 1 hr by in-situ hybridization analysis. It counts as functional, organism-based.
The species named for data set [19] is Danio rerio. Put plainly: Inhibition of COX2-mediated decrease in gata1 expression in heat-stimulated heterozygous transgenic zebrafish embryo assessed as restoration of gata1 level at 20 uM by in-situ hybridization analysis. The procedure, abridged: (§3)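 Heterozygous Tg(hsp:AML1-ETO) embryos from homozygous × wild-type crosses. Compound added in DMSO 1 h before heat treatment at 39−40 °C for 1 h at 16−18 hpf. Embryos fixed 90 min after heat treatment, then whole-mount in situ hybridization for gata1 in posterior blood islands. Scored as counts of embryos showing the phenotype. DMSO vehicle control; unheated transgenic embryos for comparison.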

The species entered for data set [20] is Danio rerio. Put plainly: Inhibition of COX2-mediated decrease in gata1 expression in heterozygous transgenic zebrafish embryo assessed as restoration of gata1 level at 20 uM by in-situ hybridization analysis. A digest of the protocol:
as §3

Data set [21] is filed under the species Danio rerio. Put plainly: Inhibition of COX2 in heat-stimulated heterozygous transgenic zebrafish embryo assessed as MPO-positive granulocytic cell accumulation at 20 uM by in situ hybridization analysis. A digest of the protocol: (§4)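 Heterozygous Tg(hsp:AML1-ETO) embryos given heat treatment at 39−40 °C for 1 h at 16−18 hpf. Compound added in DMSO right at the end of heat treatment, with or without PGE2 (20 μM). Embryos fixed at 36−40 hpf for mpo in situ hybridization of granulocytic cells. Scored as counts of embryos showing the phenotype; unheated transgenic embryos also tested.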

The species named for data set [22] is Danio rerio. Put plainly: Inhibition of COX2 in heterozygous transgenic zebrafish embryo assessed as MPO-positive granulocytic cell accumulation at 20 uM by in situ hybridization analysis. The procedure, abridged:
as §4

For data set [23], the species on record is Danio rerio. Description: Inhibition of COX2 in heat-stimulated heterozygous transgenic zebrafish embryo assessed as MPO-positive granulocytic cell accumulation at 20 uM by in situ hybridization analysis in presence of PGE2. The procedure, abridged:
as §4

For data set [24], the target named is Glycogen synthase kinase 3 beta (Danio rerio) (UniProt Q9YH60). Put plainly: Inhibition of GSK-3-beta-mediated activation of […] signaling in heat-stimulated heterozygous transgenic zebrafish embryo assessed as down-regulation of gata1 gene expression at 0.5 uM by in-situ hybridization analysis. A digest of the protocol: (§5)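 Heterozygous Tg(hsp:AML1-ETO) embryos exposed to the GSK-3β inhibitor from 14 hpf, after gastrulation, then given a mild heat treatment (37 °C, 1 h) or none. DMSO vehicle control. In situ hybridization for gata1 or mpo. Scored as numbers of embryos showing gata1 downregulation or mpo upregulation.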
Chain of Glycogen synthase kinase 3 beta (Danio rerio) (Q9YH60 as listed by the source): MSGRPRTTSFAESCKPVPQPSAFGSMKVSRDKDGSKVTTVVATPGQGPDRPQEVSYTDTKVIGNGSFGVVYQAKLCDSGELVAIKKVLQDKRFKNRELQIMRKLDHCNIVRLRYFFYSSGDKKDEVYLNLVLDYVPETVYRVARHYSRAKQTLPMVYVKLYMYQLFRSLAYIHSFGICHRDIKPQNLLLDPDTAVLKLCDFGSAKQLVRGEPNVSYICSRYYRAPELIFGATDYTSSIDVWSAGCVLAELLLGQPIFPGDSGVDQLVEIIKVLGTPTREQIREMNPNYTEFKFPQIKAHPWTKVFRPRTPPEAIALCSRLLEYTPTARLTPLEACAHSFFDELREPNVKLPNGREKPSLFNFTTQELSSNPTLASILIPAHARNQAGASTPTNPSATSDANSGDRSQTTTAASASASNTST

The target is the same in data set [25]. Put plainly: Inhibition of GSK-3-beta-mediated activation of […] signaling in heat-stimulated heterozygous transgenic zebrafish embryo assessed as upregulation of MPO gene expression at 0.5 uM by in-situ hybridization analysis. The procedure, abridged:
as §5

Data set [26] shares this target. Put plainly: Inhibition of GSK-3-beta-mediated activation of […] signaling in heterozygous transgenic zebrafish embryo assessed as effect on gata1 gene expression at 0.5 uM by in-situ hybridization analysis. A digest of the protocol:
as §5

For data set [27] the target is unchanged. Description: Inhibition of GSK-3-beta-mediated activation of […] signaling in heterozygous transgenic zebrafish embryo assessed as effect on MPO gene expression at 0.5 uM by in-situ hybridization analysis. A digest of the protocol: as §5
For data set [28], the species on record is Danio rerio. Description: Effect on gross morphology of heterozygous transgenic zebrafish embryo at 0.5 uM. It counts as ADME, organism-based. The note with it: in vivo.
The species entered for data set [29] is Danio rerio. Description: Inhibition of AML1-ETO protein translation in heterozygous transgenic zebrafish assessed as suppression of phenotype appearance. It counts as functional, organism-based. The procedure, abridged:
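Heterozygous Tg(hsp:AML1-ETO) embryos were dechorionated with pronase at 12−16 hpf and kept in E3 buffer, five per well. Compound was added at 20 μM final. One hour later, AE expression was induced by heat shock at 40 °C for 1 h, followed by 90 min at 28.5 °C. Embryos were then fixed and gata1 in situ hybridization was scored in the posterior blood islands.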

The species named for data set [30] is Danio rerio. Put plainly: Inhibition of COX2-mediated decrease in gata1 expression in heat-stimulated heterozygous transgenic zebrafish embryo assessed as restoration of gata1 level at 25 uM by in-situ hybridization analysis. The procedure, abridged:
as §3

For data set [31], the species on record is Danio rerio. Put plainly: Inhibition of COX2-mediated decrease in gata1 expression in heterozygous transgenic zebrafish embryo assessed as restoration of gata1 level at 25 uM by in-situ hybridization analysis. The procedure, abridged: as §3
The species entered for data set [32] is Danio rerio. Description: Inhibition of COX2 in heat-stimulated heterozygous transgenic zebrafish embryo assessed as MPO-positive granulocytic cell accumulation at 25 uM by in situ hybridization analysis. A digest of the protocol: as §4
For data set [33], the species on record is Danio rerio. Description: Inhibition of COX2 in heterozygous transgenic zebrafish embryo assessed as MPO-positive granulocytic cell accumulation at 25 uM by in situ hybridization analysis. A digest of the protocol:
as §4

The species named for data set [34] is Danio rerio. Description: Inhibition of COX2 in heat-stimulated heterozygous transgenic zebrafish embryo assessed as MPO-positive granulocytic cell accumulation at 25 uM by in situ hybridization analysis in presence of PGE2. The procedure, abridged:
as §4

In the case of `C=C(C)[C@H]1Cc2c(ccc3c2O[C@@H]2COc4cc(OC)c(OC)cc4[C@@H]2C3=O)O1`, the inhibition entry in data set [1] and in data set [2] was “Active” in each case.

For `COc1ccc2c(c1)O[C@@H]1COc3cc(OC)c(OC)cc3[C@@H]1C2=O`, the “inhibition of AML1-ETO protein expression (active/not active)” value (“inhibition … (active/not active)” for short) in [3] is “Active”.

As to `CS(=O)(=O)Nc1ccc([N+](=O)[O-])cc1Oc1ccccc1`, the inhibition result in [4], in [5], in data set [6], in data set [8] and in [9] was “inactive” each time. For the same compound, the inhibition result in [7] was “Active”.

For `Oc1ccc(Cl)cc1Cc1cc(Cl)ccc1O`, in [3], the “inhibition … (active/not active)” value is “Active”.

As to `CCCCC[C@H](O)/C=C/[C@H]1[C@H](O)CC(=O)[C@@H]1C/C=C\CCCC(=O)O`, the result in data set [10], in [11], in data set [12] and in data set [13] was inactive. Moreover, the result in data set [14] and in [18] was Active. Also, the inhibition result in data set [15] is “Active”. The inhibition result in data set [16] and in [17] was “inactive” in each case.

Take `COc1ccc2c(c1)c(CC(=O)O)c(C)n2C(=O)c1ccc(Cl)cc1`: the inhibition result in data set [19] and in [21] was “Active” throughout. Besides, the inhibition result in [20], in data set [22] and in data set [23] was “inactive” throughout.

Regarding `O=C1Nc2cc(Br)ccc2/C1=C1/Nc2ccccc2/C1=N\O` [6BIO], the inhibition entry in data set [24], in data set [25], in [26] and in [27] was “Active” each time. In addition, in data set [28], the Activity result is on record as “Toxic”.

As for `CC(/C=C/C(=O)NO)=C\[C@@H](C)C(=O)c1ccc(N(C)C)cc1`, the inhibition result in data set [4] and in data set [5] was “inactive” throughout.

Consider `C[C@@H]1C[C@@H]([C@H](O)CC2CC(=O)NC(=O)C2)C(=O)[C@@H](C)C1`, for which the Imax result in [29] is “Active”. Further, the inhibition entry in [2] was “Active”.

`O=c1oc2ccccc2c(O)c1Cc1c(O)c2ccccc2oc1=O`: in data set [3], the “inhibition … (active/not active)” value was “inactive”.

On to `Oc1c(Cl)cc(Cl)cc1Sc1cc(Cl)cc(Cl)c1O`, for which, in data set [3], the “inhibition … (active/not active)” value is “Active”.

Regarding `CS(=O)(=O)Nc1ccc([N+](=O)[O-])cc1OC1CCCCC1`, the inhibition entry in data set [30] and in data set [32] was “Active” each time. The inhibition entry in data set [31], in [33] and in [34] was “inactive” throughout.
